Holding throughout (format): functional
Assay [1] concerns Radical scavenging activity. The experiment in a line: Antioxidant activity assessed as DPPH radical scavenging activity after 20 min. Put shortly: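 Percent antiradical activity = (1 − sample/blank absorbance)×100; IC25 from logarithmic regression over 5–6 concentrations; highest concentration tested 400 µM.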
In general terms: DPPH is a stable violet radical that fades when it is reduced.

A short description of assay [2]: Antioxidant activity in BALB/c mouse BM cells assessed as inhibition of ROS production. Particulars: Bone marrow cell. The method in brief:
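Whole bone marrow cells flushed from tibias and femurs with phenol red-free HBSS pH 7.4, strained through 70 µm, 1 × 10^6 cells/mL. L-012 (40 µM final) and horseradish peroxidase (8 µg/ml final) added; cells mixed with compound from DMSO stock (1% DMSO final). Luminescence read 60 min every 2 min at 37°C; area under curve gives total signal; IC25 from % inhibition versus log concentration, 5–7 concentrations.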

The nature of assay [3]: Antioxidant activity assessed as inhibition of superoxide production by xanthine/xanthine oxidase method. The method in brief: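 Superoxide generated from 500 µM xanthine with 3.75 mU/mL xanthine oxidase in 0.1 M phosphate buffer pH 7.5, detected as reduction of 500 µM NBT to monoformazan at 560 nm, 25°C, as rate of absorbance change. IC25 from rate versus log concentration, 5–7 concentrations, top concentration 50 µM.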

The structures appear in SMILES notation. The source made the active and inactive calls. The calls are words filed in the database; no cut-off is given here.

`COc1ccccc1-c1oc2ccccc2c(=O)c1O`: in assay [1], the result was inactive. Besides, the IC25 in assay [2] is 49 µM.

With `COc1cc(-c2cc(=O)c3ccccc3o2)ccc1O`, the outcome in assay [1] and in assay [3] was inactive. Moreover, the IC25 in assay [2] is 14.5 µM.

In the case of `COc1cc(O)c2c(=O)cc(-c3ccccc3)oc2c1` [TECHTOCHRYSIN], the result in assay [1] and in assay [3] was inactive. In addition, the IC25 in assay [2] worked out at 160 µM.

In the case of `C[C@@H]1O[C@@H](OC[C@H]2O[C@@H](Oc3c(-c4ccc(O)c(O)c4)oc4cc(O)cc(O)c4c3=O)[C@H](O)[C@@H](O)[C@@H]2O)[C@H](O)[C@H](O)[C@H]1O`, the IC25 in assay [1] worked out at 12.2 µM; in assay [3], 4.5 µM.

Turning to `O=C1CC(c2ccc(O)cc2)Oc2ccccc21` (stereo not given) [4'-HYDROXY-FLAVANONE], the result in assay [1] and in assay [3] was inactive. For the same compound, the IC25 in assay [2] worked out at 3300 µM.

Regarding `O=c1cc(-c2ccccc2)oc2cc(O)c(O)c(O)c12` [BAICALEIN], the results for the IC25 in assay [1], in assay [3] and in assay [2] were 1.5 µM, 2.6 µM and 10.4 µM, respectively.

For `O=c1cc(-c2ccccc2O)oc2c(O)c(O)ccc12`, the IC25 stood at 2.1 µM in assay [1], 1.2 µM in assay [3] and 0.52 µM in assay [2].

Turning to `O=c1c(O)c(-c2ccc(O)c(O)c2)oc2cc(O)cc(O)c12` [QUERCETIN], the IC25 in assay [1] was 8.1 µM; in assay [3] it was 3 µM; in assay [2] it was 3.5 µM.

`O=c1c(O)c(-c2cc(O)c(O)c(O)c2)oc2cc(O)cc(O)c12` [MYRICETIN]: the IC25 in assay [1] is 41.8 µM; in assay [3] it was 6.8 µM; in assay [2], 5.2 µM.

Consider `COc1c(-c2ccc(O)c(O)c2)oc2cc(O)cc(O)c2c1=O` [3-O-METHYLQUERCETIN], for which the IC25 in assay [1] amounted to 5.9 µM; in assay [3] it was 3.6 µM; in assay [2], 58 µM.

With `O=c1cc(-c2ccccc2O)oc2cc(O)cc(O)c12`, the result in assay [1] and in assay [3] was inactive. The IC25 in assay [2] was determined as 5.7 µM.

Regarding `COc1cccc2oc(-c3ccc(O)cc3)cc(=O)c12`, the outcome in assay [1] and in assay [3] was inactive. Also, in assay [2], the IC25 came to 1270 µM.

In the case of `COc1ccc(-c2cc(=O)c3c(O)cc(O)cc3o2)cc1` [ACACETIN], the result in assay [1] was inactive. For the same compound, the IC25 was 16.3 µM in assay [3] and 1180 µM in assay [2].

Turning to `C[C@@H]1O[C@@H](O[C@H]2[C@H](Oc3cc(O)c4c(=O)cc(-c5ccc(O)cc5)oc4c3)O[C@H](CO)[C@@H](O)[C@@H]2O)[C@H](O)[C@H](O)[C@H]1O` [RHOIFOLIN], the IC25 in assay [3] amounted to 7.2 µM; in assay [2], 201 µM.

For the compound `CN1CCc2cccc3c2[C@H]1Cc1ccc(O)c(O)c1-3` [APOMORPHINE], in assay [3], the IC25 was 16.2 µM.

Consider `COc1ccc2c(=O)cc(-c3ccccc3)oc2c1O`, for which the result in assay [1] and in assay [3] was inactive. Also, the IC25 in assay [2] was 3.1 µM.

Turning to `O=C(CCc1ccc(O)cc1)c1c(O)cc(O)cc1O` [PHLORETIN], the result in assay [1] and in assay [3] was inactive. Further, the IC25 in assay [2] turned out to be 300 µM.

Regarding `O=c1cc(-c2cccc(O)c2O)oc2ccccc12`, the IC25 in assay [1] was found to be 0.5 µM.

For the compound `O=C1C[C@@H](c2ccc(O)cc2)Oc2cc(O)cc(O)c21` [NARINGENIN], the result in assay [1] and in assay [3] was inactive. Also, in assay [2], the IC25 stood at 551 µM.

For the compound `O=c1c(O)c(-c2ccc(O)cc2)oc2cc(O)ccc12` [RESOKAEMPFEROL], the IC25 in assay [1] was 4.1 µM; in assay [3] it was 48 µM; in assay [2], 23 µM.

On to `COc1cc([C@@H]2Oc3cc([C@@H]4Oc5cc(O)cc(O)c5C(=O)[C@H]4O)ccc3O[C@H]2CO)ccc1O`, for which the values for the IC25 in assay [1], in assay [3] and in assay [2] were 61.4 µM, 7.7 µM and 140 µM, respectively.

Consider `O=c1c(O)c(-c2ccc(O)cc2)oc2ccc(O)cc12`, for which, in assay [1], the IC25 turned out to be 4.5 µM.

In the case of `COc1ccc([C@@H]2CC(=O)c3c(O)cc(O)cc3O2)cc1O` [HESPERETIN], the IC25 is 83 µM in assay [1] and 647 µM in assay [2]. Further, the outcome in assay [3] was inactive.

For `COc1c(-c2ccccc2)oc2cc(O)ccc2c1=O`, the outcome in assay [1] and in assay [3] was inactive. For the same compound, the IC25 in assay [2] came to 1050 µM.

Consider `Oc1ccc(/C=C/c2cc(O)cc(O)c2)cc1` [RESVERATROL], for which the IC25 in assay [1] worked out at 349 µM; in assay [2], 70 µM. In addition, in assay [3], the outcome was inactive.

Take `O=c1c(O)c(-c2ccc(O)c(O)c2)oc2cc(O)ccc12` [FISETIN]: the IC25 in assay [1] was determined as 7.9 µM; in assay [3], 2.7 µM; in assay [2], 31 µM.

Regarding `O=c1cc(-c2cccc(O)c2)oc2c(O)c(O)ccc12`, the IC25 was 2.7 µM in assay [1], 2.4 µM in assay [3] and 0.8 µM in assay [2].

With `COc1ccc(C2CC(=O)c3c(O)cc(O[C@@H]4O[C@H](CO[C@@H]5O[C@@H](C)[C@H](O)[C@@H](O)[C@H]5O)[C@@H](O)[C@H](O)[C@H]4O)cc3O2)cc1O` (stereo not given in full), the result in assay [1] and in assay [3] was inactive.

For `O=c1c(O)c(-c2ccc(O)c(O)c2)oc2ccccc12`, the IC25 was found to be 0.7 µM in assay [1], 0.68 µM in assay [3] and 1.75 µM in assay [2].

Turning to `COc1ccc(-c2oc3ccc(C)cc3c(=O)c2O)cc1OC`, the IC25 in assay [1] was 89 µM.

For `O=c1cc(-c2ccccc2)oc2cc(O)cc(O)c12` [CHRYSIN], the result in assay [1] and in assay [3] was inactive. The IC25 in assay [2] was 4480 µM.

Regarding `O=c1cc(-c2ccc(O)cc2)oc2cc(O)cc(O)c12` [APIGENIN], the outcome in assay [1] and in assay [3] was inactive. Also, the IC25 in assay [2] came out at 113 µM.

Take `O=C1CC(c2ccccc2O)Oc2ccccc21` (stereo not given) [2'-HYDROXY-FLAVANONE]: the result in assay [1] and in assay [3] was inactive. In addition, the IC25 in assay [2] was found to be 5620 µM.

Consider `O=c1cc(-c2ccc(O)c(O)c2)oc2cc(O)cc(O)c12` [LUTEOLIN], for which the results for the IC25 in assay [1], in assay [3] and in assay [2] were 12.1 µM, 6.9 µM and 13.7 µM, respectively.

With `COc1ccc(-c2cc(=O)c3c(O)cc(O[C@@H]4O[C@H](CO[C@@H]5O[C@@H](C)[C@H](O)[C@@H](O)[C@H]5O)[C@@H](O)[C@H](O)[C@H]4O)cc3o2)cc1O`, the result in assay [1] and in assay [3] was inactive.

As to `O=c1cc(-c2ccc(O)c(O)c2)oc2cccc(O)c12`, the IC25 in assay [1] was 1.5 µM.

With `COc1ccc(-c2coc3cc(O)cc(O)c3c2=O)cc1` [BIOCHANIN], the outcome in assay [1] and in assay [3] was inactive. Also, the IC25 in assay [2] came to 33 µM.

Regarding `Oc1cc(O)c2c(c1)O[C@H](c1ccc(O)c(O)c1)[C@@H](O)C2` [CIANIDANOL], the IC25 in assay [1] was found to be 33.3 µM; in assay [3] it was 45.8 µM; in assay [2], 168 µM.

On to `O=c1c(O)c(-c2ccc(O)cc2)oc2cc(O)cc(O)c12` [KAEMPFEROL], for which the IC25 was found to be 22.6 µM in assay [1] and 4 µM in assay [2]. Also, the outcome in assay [3] was inactive.

Consider `O=c1c(O)c(-c2ccccc2)oc2cc(O)cc(O)c12` [GALANGIN], for which the IC25 in assay [1] stood at 86.4 µM; in assay [2], 4.3 µM. Further, in assay [3], the outcome was inactive.

The IC25 is the concentration needed for an effect of 25%.

The values are drawn from ChEMBL document CHEMBL1146339, “Improved quantitative structure-activity relationship models to predict antioxidant activity of flavonoids in chemical, enzymatic, and cellular systems” (Bioorg Med Chem, 2007).
